In ChEMBL document CHEMBL1123776, “Solid-phase synthesis and biological properties of psi [CH2NH] pseudopeptide analogues of a highly potent somatostatin octapeptide” (1987) one finds Potency, ED50 and Plasma GH data, which are given here for 20 molecules.

A value given as a limit tells only on which side of the number the result lay.

Experiment [1] has as its system Rattus norvegicus. Nature of the experiment: Ability to inhibit growth hormone release in vivo in sodium pentobarbital anesthetized rats. The experiment is classed as functional. Put shortly: (§1)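 Male Sprague-Dawley rats anesthetized with sodium pentobarbital were given peptide, with saline and tetradecapeptide SRIF controls, at doses of 0.003–10 µg/100 g BW. Plasma GH was measured by radioimmunoassay. Values are mean ± SEM, with the number of rats per group given.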

The species entered for experiment [2] is Rattus norvegicus. Nature of the experiment: Activity is measured as concentration producing 50% inhibition of growth hormone secretion in rats. It counts as functional. Put shortly: (§2)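 Primary cultures of male rat anterior pituitary cells were kept for 4 days and then exposed to peptide. GH in the medium was measured by radioimmunoassay. The EC50 (50% inhibition of GH secretion) was fitted with ALLFIT. Potency was expressed as the ratio to the EC50 of tetradecapeptide SRIF as reference standard.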

Experiment [3] is filed under the species Rattus norvegicus. In words: Ability to inhibit growth hormone release in vitro in cultured rat anterior pituitary cells. It counts as functional, Pituitary gland cell. Put shortly: as §2
In experiment [4] the test system is Rattus norvegicus. Nature of the experiment: Ability to inhibit growth hormone release in the anesthetized rats measured as plasma growth hormone at a dose of 0.03 ug/100 g BW. The experiment is classed as functional, organism-based. Put shortly: as §1
The subject of experiment [5] is Rattus norvegicus. In words: Ability to inhibit growth hormone release in the anesthetized rats measured as plasma growth hormone at a dose of 0.01 ug/100 g BW. The experiment is classed as functional, organism-based. Put shortly:
as §1

Experiment [6] has as its system Rattus norvegicus. In words: Ability to inhibit growth hormone release in the anesthetized rats measured as plasma growth hormone at a dose of 1 ug/100 g BW. It counts as functional, organism-based. Put shortly:
as §1

The subject of experiment [7] is Rattus norvegicus. In words: Ability to inhibit growth hormone release in the anesthetized rats measured as plasma growth hormone at a dose of 0.1 ug/100 g BW. It counts as functional, organism-based. Put shortly: as §1
In experiment [8] the test system is Rattus norvegicus. Nature of the experiment: Ability to inhibit growth hormone release in the anesthetized rats measured as plasma growth hormone ata dose of 0.01 ug/100 g BW. It counts as functional, organism-based. Put shortly:
as §1

Experiment [9] has as its system Rattus norvegicus. Nature of the experiment: Ability to inhibit growth hormone release in the anesthetized rats measured as plasma growth hormone at a dose of 0.09 ug/100 g BW. The experiment is classed as functional, organism-based. Put shortly:
as §1

Experiment [10] has as its system Rattus norvegicus. In words: Ability to inhibit growth hormone release in the anesthetized rats measured as plasma growth hormone at a dose of 0.6 ug/100 g BW. It counts as functional, organism-based. Put shortly:
as §1

Experiment [11] relates to Rattus norvegicus. Nature of the experiment: Ability to inhibit growth hormone release in the anesthetized rats measured as plasma growth hormone at a dose of 0.2 ug/100 g BW. The experiment is classed as functional, organism-based. Put shortly: as §1
Experiment [12] concerns Rattus norvegicus. In words: Ability to inhibit growth hormone release in the anesthetized rats measured as plasma growth hormone at a dose of 10 ug/100 g BW. It counts as functional, organism-based. Put shortly: as §1
The test system of experiment [13] is Rattus norvegicus. Nature of the experiment: Ability to inhibit growth hormone release in the anesthetized rats measured as plasma growth hormone at a dose of 10 ug/100 g. It counts as functional, organism-based. Put shortly: as §1

As for `CC(C)[C@@H]1NC(=O)[C@H](CCCCN)NC(=O)[C@@H](Cc2c[nH]c3ccccc23)NC[C@H](Cc2ccc(O)cc2)NC(=O)[C@@H](NC(=O)[C@H](N)Cc2ccccc2)CSSC[C@@H](C(=O)N[C@H](C(N)=O)[C@@H](C)O)NC1=O`, the results for the Potency in experiment [1] and in experiment [3] were 20% and 0.68%, respectively. The ED50 in experiment [2] came to 9.1 nM.

Take `CC(C)[C@@H]1NC(=O)[C@H](CCCCN)NC(=O)[C@@H](Cc2c[nH]c3ccccc23)NC(=O)[C@H](Cc2ccc(O)cc2)NC[C@@H](NC(=O)[C@H](N)Cc2ccccc2)CSSC[C@@H](C(=O)N[C@H](C(N)=O)[C@@H](C)O)NC1=O`: the Potency in [1] turned out to be 1960%; in experiment [3], 17.43%. In experiment [2], this molecule showed an ED50 of 0.35 nM.

`CC(C)[C@@H]1CN[C@H](C(=O)N[C@H](C(N)=O)[C@@H](C)O)CSSC[C@H](NC(=O)[C@H](N)Cc2ccccc2)C(=O)N[C@@H](Cc2ccc(O)cc2)C(=O)N[C@H](Cc2c[nH]c3ccccc23)CN[C@@H](CCCCN)C(=O)N1`: the Potency is recorded as 2% in [1] and less than 0.001% in experiment [3]. Further, the ED50 in experiment [2] was greater than 1000 nM.

Consider `CC(C)[C@@H]1NC(=O)[C@H](CCCCN)NC(=O)[C@@H](Cc2c[nH]c3ccccc23)NC(=O)[C@H](Cc2ccc(O)cc2)NC(=O)[C@@H](NC[C@@H](N)Cc2ccccc2)CSSC[C@@H](C(=O)N[C@H](C(N)=O)[C@@H](C)O)NC1=O`, for which the Potency worked out at 160% in experiment [1] and 1.01% in experiment [3]. Further, in [2], the ED50 was determined as 6.1 nM.

Regarding `CC(C)[C@H]1NC(=O)[C@H](CCCCN)NC(=O)[C@@H](Cc2c[nH]c3ccccc23)NC(=O)[C@H](Cc2ccc(O)cc2)NC[C@@H](NC(=O)[C@@H](N)Cc2ccccc2)CSSC[C@H](C(=O)N[C@H](C(N)=O)[C@@H](C)O)NC1=O`, the values for the Plasma GH in experiment [4] and in experiment [5] were 98 ng/mL and 146 ng/mL, respectively.

Regarding `CC(C)[C@H]1NC[C@H](CCCCN)NC(=O)[C@@H](Cc2c[nH]c3ccccc23)NC(=O)[C@H](Cc2ccc(O)cc2)NC[C@@H](NC(=O)[C@@H](N)Cc2ccc3ccccc3c2)CSSC[C@H](C(=O)N[C@H](C(N)=O)[C@@H](C)O)NC1=O`, the Plasma GH amounted to 133 ng/mL in [6], 291 ng/mL in [7] and 433 ng/mL in experiment [8].

Consider `CC(C)[C@H]1NC[C@H](CCCCN)NC(=O)[C@@H](Cc2c[nH]c3ccccc23)NC(=O)[C@H](Cc2ccc(O)cc2)NC(=O)[C@@H](NC(=O)[C@@H](N)Cc2ccccc2)CSSC[C@H](C(=O)N[C@H](C(N)=O)[C@@H](C)O)NC1=O`, for which the Plasma GH in [4] came out at 174 ng/mL; in experiment [9], 120 ng/mL.

Take `CC(C)[C@H]1NC(=O)[C@H](CCCCN)NC(=O)[C@@H](Cc2c[nH]c3ccccc23)NC(=O)[C@H](Cc2ccc(O)cc2)NC(=O)[C@@H](NC[C@@H](N)Cc2ccccc2)CSSC[C@H](C(=O)N[C@H](C(N)=O)[C@@H](C)O)NC1=O`: the Plasma GH in [10] turned out to be 90 ng/mL; in experiment [11], 185 ng/mL.

Consider `CC(C)[C@@H]1CN[C@@H](C(=O)N[C@H](C(N)=O)[C@@H](C)O)CSSC[C@H](NC(=O)[C@@H](N)Cc2ccccc2)C(=O)N[C@@H](Cc2ccc(O)cc2)C(=O)N[C@H](Cc2c[nH]c3ccccc23)C(=O)N[C@@H](CCCCN)C(=O)N1`, for which the results for the Plasma GH in [6], in [7] and in experiment [12] were 266 ng/mL, 381 ng/mL and 225 ng/mL, respectively.

As for `CC(C)[C@@H]1NC[C@H](CCCCN)NC(=O)[C@@H](Cc2c[nH]c3ccccc23)NC(=O)[C@H](Cc2ccc(O)cc2)NC[C@@H](NC(=O)[C@H](N)Cc2ccccc2)CSSC[C@@H](C(=O)N[C@H](C(N)=O)[C@@H](C)O)NC1=O`, the Potency was 65% in experiment [1] and 0.98% in experiment [3]. The ED50 in experiment [2] was determined as 6.3 nM.

For the molecule `CC(C)[C@@H]1NC(=O)[C@H](CCCCN)NC(=O)[C@@H](Cc2c[nH]c3ccccc23)NC(=O)[C@H](Cc2ccc(O)cc2)NC(=O)[C@@H](NC(=O)[C@H](N)Cc2ccccc2)CSSC[C@H](CN[C@H](C(N)=O)[C@@H](C)O)NC1=O`, the figures for the Potency in [1] and in [3] were 73% and 0.41%, respectively. The ED50 in experiment [2] was 15 nM.

As for `CC(C)[C@H]1NC[C@H](CCCCN)NC(=O)[C@@H](Cc2c[nH]c3ccccc23)NC(=O)[C@H](Cc2ccc(O)cc2)NC[C@@H](NC(=O)[C@@H](N)Cc2ccccc2)CSSC[C@H](C(=O)N[C@H](C(N)=O)[C@@H](C)O)NC1=O`, the results for the Plasma GH in [6], in experiment [5] and in [7] were 124 ng/mL, 258 ng/mL and 250 ng/mL, respectively.

As to `CC(C)[C@@H]1CN[C@@H](C(=O)N[C@H](C(N)=O)[C@@H](C)O)CSSC[C@H](NC(=O)[C@@H](N)Cc2ccccc2)C(=O)N[C@@H](Cc2ccc(O)cc2)C(=O)N[C@H](Cc2c[nH]c3ccccc23)CN[C@@H](CCCCN)C(=O)N1`, the Plasma GH in experiment [6] was 393 ng/mL; in [7], 509 ng/mL; in [13], 325 ng/mL.

Take `CC(C)[C@H]1NC(=O)[C@H](CCCCN)NC(=O)[C@@H](Cc2c[nH]c3ccccc23)NC[C@H](Cc2ccc(O)cc2)NC(=O)[C@@H](NC(=O)[C@@H](N)Cc2ccccc2)CSSC[C@H](C(=O)N[C@H](C(N)=O)[C@@H](C)O)NC1=O`: the Plasma GH in [6] came out at 176 ng/mL; in experiment [7], 307 ng/mL; in experiment [12], 137 ng/mL.

For `CC(C)[C@@H]1NC[C@H](CCCCN)NC(=O)[C@@H](Cc2c[nH]c3ccccc23)NC(=O)[C@H](Cc2ccc(O)cc2)NC[C@@H](NC(=O)[C@H](N)Cc2ccc3ccccc3c2)CSSC[C@@H](C(=O)N[C@H](C(N)=O)[C@@H](C)O)NC1=O`, the results for the Potency in experiment [1] and in [3] were 50% and 3.44%, respectively. In addition, the ED50 in experiment [2] turned out to be 1.8 nM.

Regarding `CC(C)[C@@H]1NC(=O)[C@H](CCCCN)NC[C@@H](Cc2c[nH]c3ccccc23)NC(=O)[C@H](Cc2ccc(O)cc2)NC(=O)[C@@H](NC(=O)[C@H](N)Cc2ccccc2)CSSC[C@@H](C(=O)N[C@H](C(N)=O)[C@@H](C)O)NC1=O`, the Potency was found to be 2% in [1] and 0.03% in experiment [3]. This molecule registered an ED50 in experiment [2] of 190 nM.

Turning to `CC(C)[C@@H]1NC[C@H](CCCCN)NC(=O)[C@@H](Cc2c[nH]c3ccccc23)NC(=O)[C@H](Cc2ccc(O)cc2)NC(=O)[C@@H](NC(=O)[C@H](N)Cc2ccccc2)CSSC[C@@H](C(=O)N[C@H](C(N)=O)[C@@H](C)O)NC1=O`, the figures for the Potency in [1] and in [3] were 434% and 67.27%, respectively. For the same molecule, in experiment [2], the ED50 worked out at 0.092 nM.

As to `CC(C)[C@H]1NC(=O)[C@H](CCCCN)NC(=O)[C@@H](Cc2c[nH]c3ccccc23)NC(=O)[C@H](Cc2ccc(O)cc2)NC(=O)[C@@H](NC(=O)[C@@H](N)Cc2ccccc2)CSSC[C@H](CN[C@H](C(N)=O)[C@@H](C)O)NC1=O`, the figures for the Plasma GH in [10] and in experiment [11] were 156 ng/mL and 248 ng/mL, respectively.

Consider `CC(C)[C@H]1NC(=O)[C@H](CCCCN)NC[C@@H](Cc2c[nH]c3ccccc23)NC(=O)[C@H](Cc2ccc(O)cc2)NC(=O)[C@@H](NC(=O)[C@@H](N)Cc2ccccc2)CSSC[C@H](C(=O)N[C@H](C(N)=O)[C@@H](C)O)NC1=O`, for which the Plasma GH in [6] worked out at 348 ng/mL; in experiment [7], 325 ng/mL; in [12], 265 ng/mL.

For the molecule `CC(C)[C@@H]1CN[C@H](C(=O)N[C@H](C(N)=O)[C@@H](C)O)CSSC[C@H](NC(=O)[C@H](N)Cc2ccccc2)C(=O)N[C@@H](Cc2ccc(O)cc2)C(=O)N[C@H](Cc2c[nH]c3ccccc23)C(=O)N[C@@H](CCCCN)C(=O)N1`, the values for the Potency in experiment [1] and in [3] were 2% and 0.02%, respectively. In experiment [2], this molecule registered an ED50 of 350 nM.
